These results are taken from ChEMBL document CHEMBL3108732, “Synthesis and evaluation of analogues of N-phthaloyl-l-tryptophan (RG108) as inhibitors of DNA methyltransferase 1” (J Med Chem, 2014).

Test [1] deals with T1, DNA (cytosine-5)-methyltransferase 1 (Homo sapiens, UniProt P26358). In words: Inhibition of human recombinant DNMT1 expressed in […] assessed as inhibition of tritiated methyl incorporation from [3H]-labeled AdoMet into hemimethylated DNA duplex at 500 uM after 2 hrs by liquid scintillation counting analysis relative to control. The format is cell-based. The essentials: (§1)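 Human recombinant DNMT1 transferred tritiated methyl from [3H]-AdoMet onto a short hemimethylated DNA duplex carrying 8 CpGs, and direct incorporation of the radiolabel was measured. Compounds were first screened at a single concentration.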

Another test deals with DU-145. In words: Cytotoxicity against human DU145 cells after 72 hrs by MTS assay. To be noted: DU-145, 72 h, read-out: TC50 (the source's name). The format is functional.
The target in test [2] is T1, DNA (cytosine-5)-methyltransferase 1. In words: Inhibition of human recombinant DNMT1 expressed in […] assessed as inhibition of tritiated methyl incorporation from [3H]-labeled AdoMet into hemimethylated DNA duplex after 2 hrs by liquid scintillation counting analysis. The test is classed as cell-based. The essentials:
as §1

Test [3] is described as follows: Inhibition of Escherichia coli DAM by [3H]-SAM incorporation assay. Put shortly:
(§2)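 In vitro methyltransferase activity was quantified with a biotin–avidin microplate kinetic assay based on [3H]-SAM incorporation. G9a was tested up to 1 mM.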

Test [4] in a line: Inhibition of G9a (unknown origin) by [3H]-SAM incorporation assay. Put shortly:
as §2

Test [5] deals with DNA (cytosine-5)-methyltransferase 3A (Mus musculus) (UniProt O88508). In words: Binding affinity to mouse Dnmt3A catalytic domain assessed as inhibition of AdoHcy binding at 0.85 mM by WaterLOGSY spectroscopic analysis.
Test [6] can be described thus: Inhibition of Spiroplasma M.SssI using unmethylated DNA as substrate after 2 hrs by agarose gel electrophoresis.

Active and inactive are the calls of the source. The rule behind the calls is not given here.

T1 sequence (P26358 whole entry): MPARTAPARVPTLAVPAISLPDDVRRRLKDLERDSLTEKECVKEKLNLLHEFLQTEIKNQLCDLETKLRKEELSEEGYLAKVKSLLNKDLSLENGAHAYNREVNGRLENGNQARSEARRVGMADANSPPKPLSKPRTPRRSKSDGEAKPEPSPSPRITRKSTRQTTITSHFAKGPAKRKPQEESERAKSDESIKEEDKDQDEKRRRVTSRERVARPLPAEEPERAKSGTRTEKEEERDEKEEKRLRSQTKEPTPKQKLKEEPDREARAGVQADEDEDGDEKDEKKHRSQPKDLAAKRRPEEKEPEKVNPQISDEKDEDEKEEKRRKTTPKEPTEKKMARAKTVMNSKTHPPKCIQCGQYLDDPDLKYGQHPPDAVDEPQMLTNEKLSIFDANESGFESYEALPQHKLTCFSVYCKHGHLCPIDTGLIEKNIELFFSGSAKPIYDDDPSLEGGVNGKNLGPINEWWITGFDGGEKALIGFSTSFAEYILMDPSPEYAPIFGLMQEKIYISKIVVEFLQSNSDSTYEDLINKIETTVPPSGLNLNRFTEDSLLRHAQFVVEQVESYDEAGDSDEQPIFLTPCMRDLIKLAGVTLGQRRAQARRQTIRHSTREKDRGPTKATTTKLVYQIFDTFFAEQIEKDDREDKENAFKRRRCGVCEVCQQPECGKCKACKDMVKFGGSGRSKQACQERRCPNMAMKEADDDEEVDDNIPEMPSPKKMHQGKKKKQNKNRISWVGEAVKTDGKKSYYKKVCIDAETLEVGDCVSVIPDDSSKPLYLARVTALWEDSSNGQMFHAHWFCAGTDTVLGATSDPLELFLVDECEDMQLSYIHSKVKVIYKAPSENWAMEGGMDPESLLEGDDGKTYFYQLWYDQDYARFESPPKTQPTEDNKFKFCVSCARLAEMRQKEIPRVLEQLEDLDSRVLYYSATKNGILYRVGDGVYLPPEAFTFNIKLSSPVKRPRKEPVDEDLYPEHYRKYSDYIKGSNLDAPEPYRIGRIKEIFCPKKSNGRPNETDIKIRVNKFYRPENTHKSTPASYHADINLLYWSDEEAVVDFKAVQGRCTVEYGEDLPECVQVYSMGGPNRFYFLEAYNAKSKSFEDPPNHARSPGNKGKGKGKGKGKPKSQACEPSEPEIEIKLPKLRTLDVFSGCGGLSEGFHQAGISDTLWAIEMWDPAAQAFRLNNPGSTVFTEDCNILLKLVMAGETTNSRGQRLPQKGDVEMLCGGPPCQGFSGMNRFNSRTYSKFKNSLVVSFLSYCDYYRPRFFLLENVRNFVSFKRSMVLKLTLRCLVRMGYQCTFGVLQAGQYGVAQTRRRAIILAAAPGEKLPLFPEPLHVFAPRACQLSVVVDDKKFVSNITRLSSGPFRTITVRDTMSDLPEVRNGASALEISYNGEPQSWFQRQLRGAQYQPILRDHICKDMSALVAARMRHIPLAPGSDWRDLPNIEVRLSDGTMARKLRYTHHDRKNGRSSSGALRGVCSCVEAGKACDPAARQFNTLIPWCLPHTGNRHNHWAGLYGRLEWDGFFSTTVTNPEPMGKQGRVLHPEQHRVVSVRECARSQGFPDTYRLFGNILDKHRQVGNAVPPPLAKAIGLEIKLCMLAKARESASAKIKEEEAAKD

Turning to `O=C(O)[C@H](Cc1ccccc1)N1C(=O)c2ccccc2C1=O`, in test [1], the inhibition entry was “inactive”.

Regarding `O=C(O)[C@H](Cc1c[nH]c2ccccc12)NSc1ncccc1[N+](=O)[O-]`, in the test with DU-145, the CC50 was 211 µM. Also, the IC50 in test [2] was 20 µM.

On to `O=C(O)[C@H](Cc1cc(=O)[nH]c2ccccc12)N1C(=O)c2ccccc2C1=O`, for which the inhibition result in test [1] is “inactive”.

For the compound `O=C(O)C1C(Cc2c[nH]c3ccccc23)CCN1C(=O)c1ccc2ccccc2c1` (stereo not given), the inhibition in test [1] was found to be 50%.

As for `O=C(O)C1C(Cc2c[nH]c3ccccc23)CCN1C(=O)c1ccccc1` (stereo not given), the IC50 is greater than 750 µM in test [3] and greater than 1 mM in test [4]. Further, in test [1], the inhibition turned out to be 50%.

Take `O=C(O)[C@H](Cc1c[nH]c2ccccc12)N1C(=O)c2ccccc2C1=O`: in the test on DU-145, the CC50 came to 660 µM. In addition, in test [5], the inhibition was 50%. Besides, the concentration for half-maximal inhibition (IC50) in test [2] turned out to be 390 µM; in test [6], 115 nM.

For the compound `O=C(O)[C@H](Cc1c[nH]c2ccccc12)n1c(=O)[nH]c2ccccc2c1=O`, the inhibition entry in test [1] is “inactive”.

Consider `O=C(O)[C@H](Cc1c[nH]cn1)N1C(=O)c2ccccc2C1=O`, for which the inhibition result in test [1] is “inactive”.

Take `O=C(O)[C@H]1[C@@H](Cc2c[nH]c3ccccc23)CCN1C(=O)c1ccccc1`: the CC50 in the test with DU-145 is 232 µM. Also, the IC50 in test [2] was found to be 73 µM.

Regarding `O=C(O)[C@H](Cc1c[nH]c2ccccc12)CN1C(=O)c2ccccc2C1=O`, the inhibition result in test [1] was “inactive”.

`O=C(O)[C@@H]1[C@H](Cc2c[nH]c3ccccc23)CCN1C(=O)CN1C(=O)c2ccccc2C1=O`: in test [1], the inhibition entry was “inactive”.

On to `O=C(O)[C@@H](Cc1c[nH]c2ccccc12)CN1C(=O)c2ccccc2C1=O`, for which the inhibition result in test [1] was “inactive”.

For `N[C@@H](Cc1c[nH]c2ccccc12)C(=O)O`, the inhibition result in test [1] is “inactive”.

With `O=C(CN1C(=O)c2ccccc2C1=O)N[C@@H](Cc1c[nH]c2ccccc12)C(=O)O`, the inhibition result in test [1] is “inactive”.

As to `O=C(O)[C@H](Cc1c[nH]c2ccccc12)NSc1ccc([N+](=O)[O-])cc1[N+](=O)[O-]`, in the test with DU-145, the CC50 was 103 µM. In addition, the IC50 in test [2] was 40 µM.

As for `NC(=O)[C@H](Cc1c[nH]c2ccccc12)N1C(=O)c2ccccc2C1=O`, the inhibition result in test [1] was “inactive”.

As to `O=C(O)[C@@H]1[C@H](Cc2c[nH]c3ccccc23)CCN1Sc1ccc([N+](=O)[O-])cc1[N+](=O)[O-]`, the CC50 with DU-145 was determined as 250 µM. For the same compound, the half-maximal inhibitory concentration (IC50) in test [2] was 80 µM.

As to `O=C(O)CN1C(=O)c2ccccc2C1=O`, the inhibition result in test [1] was “inactive”.

As for `O=C(O)[C@@H]1[C@H](Cc2c[nH]c3ccccc23)CCN1C(=O)c1ccccc1`, the CC50 in the test on DU-145 was found to be 230 µM. For the same compound, the half-inhibitory concentration (IC50) in test [2] is 98 µM.

For the compound `O=C(O)[C@H](Cc1csc2ccccc12)N1C(=O)c2ccccc2C1=O`, the 50% inhibitory concentration (IC50) in test [2] came to 230 µM.

`O=C(O)[C@H]1[C@@H](Cc2c[nH]c3ccccc23)CCN1C(=O)c1ccc2ccccc2c1`: the CC50 in the test on DU-145 came to 130 µM. Further, the IC50 in test [2] amounted to 50 µM.

On to `O=C(O)[C@@H]1[C@H](Cc2c[nH]c3ccccc23)CCN1C(=O)c1ccc2ccccc2c1`, for which, in the test on DU-145, the CC50 worked out at 280 µM. Further, the IC50 in test [2] turned out to be 128 µM.

`O=C(O)C[C@H](Cc1c[nH]c2ccccc12)N1C(=O)c2ccccc2C1=O`: in test [1], the inhibition result is “inactive”.
